Results: ChEMBL document CHEMBL4610093, “Bioreductively Activatable Prodrug Conjugates of Combretastatin A-1 and Combretastatin A-4 as Anticancer Agents Targeted toward Tumor-Associated Hypoxia” (J Nat Prod, 2020)

Columns and labels:
[1] = molecular target: T1, NADPH-cytochrome P450 oxidoreductase (Rattus norvegicus, UniProt P00388); assay: Substrate activity at rat NADPH-cytochrome P450 oxidoreductase expressed in supersomes assessed as compound cleavage after 90 mins in anaerobic condition by HPLC analysis; settings: read-out: Drug degradation
T1 sequence (P00388 whole entry): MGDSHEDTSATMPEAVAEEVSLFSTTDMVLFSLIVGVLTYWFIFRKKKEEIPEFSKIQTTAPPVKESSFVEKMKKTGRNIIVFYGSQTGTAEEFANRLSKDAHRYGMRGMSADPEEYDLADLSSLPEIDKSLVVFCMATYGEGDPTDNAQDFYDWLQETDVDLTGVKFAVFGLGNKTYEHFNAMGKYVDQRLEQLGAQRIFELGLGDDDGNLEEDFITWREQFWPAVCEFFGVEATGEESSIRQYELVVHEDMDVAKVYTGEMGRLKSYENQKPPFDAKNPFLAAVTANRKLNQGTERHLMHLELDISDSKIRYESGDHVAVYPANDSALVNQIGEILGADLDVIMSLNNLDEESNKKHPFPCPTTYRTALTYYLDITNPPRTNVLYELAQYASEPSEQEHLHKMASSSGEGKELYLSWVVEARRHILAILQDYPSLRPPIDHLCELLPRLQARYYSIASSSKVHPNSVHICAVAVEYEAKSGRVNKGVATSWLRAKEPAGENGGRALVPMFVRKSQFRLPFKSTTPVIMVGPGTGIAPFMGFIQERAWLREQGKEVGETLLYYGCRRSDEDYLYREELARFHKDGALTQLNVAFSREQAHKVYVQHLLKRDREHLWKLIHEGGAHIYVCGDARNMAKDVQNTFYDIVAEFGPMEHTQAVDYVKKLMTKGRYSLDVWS
Procedure, shortened: (§1)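 Rat POR supersomes (0.006 U) with 0.8 mM NADPH, acting on compound diluted from 10 mM DMSO stock into 200 mM potassium phosphate pH 7.4 with 0.1% Triton X-100 and 400 µM protocatechuic acid. Made anaerobic by N2 evacuation/sparging plus 0.08 U protocatechuate dioxygenase. Incubated at 37 °C, quenched with acetonitrile, quantified by HPLC against standard curves; no-POR controls.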

4T1 [2] = assay: Induction in necrosis in tumor of BALB/C mouse implanted with mouse 4T1 cells harboring firefly luciferase reporter gene at 180 mg/kg, ip measured after 72 to 96 hrs by hematoxylin and eosin staining based assay (reference value: 46%); type: functional
Tubulin (Homo sapiens) [3] = molecular target: T2, Tubulin (Homo sapiens) (UniProt P68371+Q9H4B7+P0DPH7+P68366+Q13509+Q71U36+P04350+Q3ZCM7+P07437+P68363+Q9BQE3+Q6PEY2+Q13885+Q9BVA1+Q9BUF5); assay: Inhibition of [3H]colchicine binding to tubulin (unknown origin) at 5 uM incubated for 10 mins by scintillation counting relative to control; type: protein-complex assay
Procedure, shortened: (§2)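 Purified tubulin at 1.0 µM with 5.0 µM [3H]colchicine, in 1.0 M monosodium glutamate (pH 6.6), 0.5 mg/mL BSA, 0.1 M glucose-1-phosphate, 1.0 mM MgCl2, 1.0 mM GTP and 5% DMSO. Incubated 10 min at 37 °C, then filter-bound radioactivity counted. Percent inhibition taken against no-inhibitor controls, corrected for filter binding without tubulin.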

[4] = Solubility of the compound in water; type: physicochemical; settings: buffer
A549 [5] = assay: Cytotoxicity against human A549 cells incubated for 52 hrs in oxic condition by sulforhodamine B assay; type: functional; settings: A549, 52 h
Procedure, shortened: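 Normoxic arm: A549 cells at 6000 cells/well, 2 h attachment. Serial dilutions from DMSO stocks, top final concentration 50 µg/mL, in duplicate. Drug exposure 4 h under 95% air/5% CO2, then 48 h aerobic culture. Cytotoxicity read by SRB.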

[6] = Inhibition of bovine brain tubulin polymerisation preincubated for 15 mins followed by GTP addition and measured for 20 mins by turbidimetry based spectrophotometric method; design: species or system Bos taurus
Procedure, shortened: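 Bovine brain tubulin at 1.0 mg/mL (10 µM) in 0.8 M monosodium glutamate (pH 6.6) with 4% DMSO and compound. Preincubated 15 min at 30 °C, chilled, then 0.4 mM GTP added. Temperature jumped from 0 to 30 °C; turbidity at 350 nm followed for 20 min. IC50 is the concentration halving extent of assembly.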

A549 [7] = assay: Cytotoxicity against human A549 cells incubated for 4 hrs in anoxic condition followed by oxic exposure for 48 hrs by sulforhodamine B assay; type: functional
Procedure, shortened: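 Anoxic arm: A549 cells handled in an anaerobic chamber (≤10 ppm O2) with medium and plates preconditioned ≥48 h. 6000 cells/well, 2 h attachment. Serial dilutions from DMSO stocks, top final concentration 50 µg/mL, in duplicate. 4 h anaerobic drug exposure, then 48 h aerobic, then SRB readout.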

[8] = Stability of the compound in pH 7.4 potassium phosphate buffer assessed as compound hydrolysis after 48 hrs; type: physicochemical; settings: read-out: Drug degradation
A549 [9] = assay: Ratio of GI50 for human A549 cells in oxic condition to GI50 for anoxic condition; type: functional
Procedure, shortened: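 A549 cells at 6000 cells/well. Drug exposure 4 h either anaerobic (≤10 ppm O2, preconditioned medium and plates) or under 95% air/5% CO2, then 48 h aerobic. SRB cytotoxicity read in duplicate, top final concentration 50 µg/mL. Ratio taken as oxic over anoxic value.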

[10] = Solubility of the compound in DMSO; type: physicochemical
[11] = molecular target: T1, NADPH-cytochrome P450 oxidoreductase; assay: Substrate activity at rat NADPH-cytochrome P450 oxidoreductase expressed in supersomes assessed as compound cleavage after 24 hrs in anaerobic condition by HPLC analysis; settings: read-out: Activity; procedure, shortened: as §1
[12] = Solubility of the compound in buffered saline; type: physicochemical; settings: buffer
Tubulin (Homo sapiens) [13] = molecular target: T2, Tubulin (Homo sapiens); assay: Inhibition of [3H]colchicine binding to tubulin (unknown origin) at 1 uM incubated for 10 mins by scintillation counting relative to control; type: protein-complex assay; procedure, shortened: as §2
4T1 [14] = assay: Induction in necrosis in tumor of BALB/C mouse implanted with mouse 4T1 cells harboring firefly luciferase reporter gene at 120 mg/kg, ip measured after 72 to 96 hrs by hematoxylin and eosin staining based assay (reference value: 46%); type: functional
4T1 [15] = assay: Induction of vascular damage in mouse 4T1 cells harboring firefly luciferase reporter gene implanted BALB/C mouse assessed as reduction in light emission at 120 mg/kg, ip measured after 4 hrs by Bioluminescence imaging analysis; type: functional; design: scale not given: the % may be the effect or the level left
Procedure, shortened: (§3)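 Orthotopic 4T1-luc mammary fat pad tumours (10–12 mm) in female BALB/c mice. Single IP dose of 120 mg/kg in saline given right after baseline imaging. Dynamic BLI over about 20 min after subcutaneous D-luciferin (120 mg/kg), repeated with fresh luciferin at 4, 24 and 48 h. Signal compared by area under the light emission curve.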

4T1 [16] = assay: Induction of vascular damage in mouse 4T1 cells harboring firefly luciferase reporter gene implanted BALB/C mouse assessed as reduction in light emission at 120 mg/kg, ip measured up to 72 hrs by Bioluminescence imaging analysis; type: functional; design: scale not given: the % may be the effect or the level left; procedure, shortened: as §3
[17] = Stability of the compound in pH 7.4 potassium phosphate buffer assessed as spontaneous compound hydrolysis measured for 150 mins; type: physicochemical; settings: pH 7.4, 2.5 h
[18] = Stability of the compound in pH 7.4 potassium phosphate buffer assessed as compound hydrolysis after 24 to 48 hrs; type: physicochemical

| Compound | metabolised at 1.5 h [1] [%] | inhibition (Tubulin (Homo sapiens) [3]) [%] | GI50 (A549 [5]) [nM] | IC50 [6] [nM] | GI50 (A549 [7]) [nM] | degraded at 48 h [8] [%] | RatioGI50 (A549 [9]) | other results |
| --- | --- | --- | --- | --- | --- | --- | --- | --- |
| COc1ccc(/C=C\c2cc(OC)c(OC)c(OC)c2)cc1OC(C)(C)c1ccc([N+](=O)[O-])s1 | 25.4 | 33 | 2200 | > 20000 | 53 | 0.69 | 41.5 | Activity (4T1 [2]): 47 - 55%; solubility [4]: Insoluble; solubility [10]: Soluble; metabolised at 24 h [11]: 100%; solubility [12]: Insoluble |
| COc1ccc(/C=C\c2cc(OC)c(OC)c(OC)c2)cc1OCc1ccc([N+](=O)[O-])s1 | 2.7 | 26 | 110 | > 20000 | 32 | 0.35 | 3.4 |  |
| COc1cc(/C=C\c2ccc(OC)c(OC(C)c3ccc([N+](=O)[O-])s3)c2OC(C)C)cc(OC)c1OC (centres undefined) | 3.8 |  | 2900 | > 20000 | 1200 | 0.69 | 2.4 |  |
| COc1cc(/C=C\c2ccc(OC)c3c2OC(C)(c2ccc([N+](=O)[O-])s2)O3)cc(OC)c1OC (centres undefined) |  |  | 550 | > 20000 | 720 |  | 0.76 |  |
| COc1cc(/C=C\c2ccc(OC)c(OCc3ccc([N+](=O)[O-])s3)c2O)cc(OC)c1OC | 17.9 | 58 | 320 | 4300 | 690 | 0 | 0.46 |  |
| Nc1n[n+]([O-])c2ccccc2[n+]1[O-] [TIRAPAZAMINE] |  |  | 63000 |  | 6800 |  | 9.2 |  |
| COc1ccc(/C=C\c2cc(OC)c(OC)c(OC)c2)cc1O [COMBRETASTATIN A4] |  |  | 4.7 |  | 6.1 |  |  |  |
| COc1ccc(/C=C\c2cc(OC)c(OC)c(OC)c2)c(OS(=O)(=O)c2ccc(C)cc2)c1O |  | 84 | 65 | 840 | 190 |  |  | inhibition (Tubulin (Homo sapiens) [13]): 50% |
| COc1cc(/C=C\c2ccc(OC)c(OCc3ccc([N+](=O)[O-])s3)c2OS(=O)(=O)c2ccc(C)cc2)cc(OC)c1OC |  |  | 440 | > 20000 | 520 | 0.25 | 0.85 |  |
| COc1cc(/C=C\c2ccc(OC)c(OC(C)(C)c3ccc([N+](=O)[O-])s3)c2OC(C)C)cc(OC)c1OC | 7.6 |  | 1500 | 9500 | 490 | 4.03 | 3.1 |  |
| COc1ccc(/C=C\c2cc(OC)c(OC)c(OC)c2)cc1OP(=O)([O-])[O-].[Na+].[Na+] [FOSBRETABULIN DISODIUM] |  |  |  |  |  |  |  | Activity (4T1 [14]): 70%; Activity (4T1 [15]): >99%; Activity (4T1 [16]): >90% |
| COc1cc(/C=C\c2ccc(OC)c3c2OC(c2ccc([N+](=O)[O-])s2)O3)cc(OC)c1OC (centres undefined) |  | 25 | 46 | 1700 | 33 |  | 1.4 |  |
| COc1ccc(/C=C\c2cc(OC)c(OC)c(OC)c2)cc1OC(C)c1ccc([N+](=O)[O-])s1 (centres undefined) | 4.1 | 15 | 150 | > 20000 | 38 |  | 4 |  |
| COc1ccc(/C=C\c2cc(OC)c(OC)c(OC)c2)c(OCc2ccc([N+](=O)[O-])s2)c1O | 14.2 | 92 | 170 | 1700 | 280 | 0 | 0.61 | inhibition (Tubulin (Homo sapiens) [13]): 53% |
| COc1cc(/C=C\c2ccc(OC)c(OC(C)c3ccc([N+](=O)[O-])s3)c2OS(=O)(=O)c2ccc(C)cc2)cc(OC)c1OC (centres undefined) | 13.5 |  | 4600 | > 20000 | 3300 | 0.84 | 1.4 |  |
| COc1ccc(/C=C\c2cc(OC)c(OC)c(OC)c2)c(OC(C)C)c1O |  | 94 | 63 | 820 | 46 |  |  | inhibition (Tubulin (Homo sapiens) [13]): 72% |
| COc1cc(/C=C\c2ccc(OC)c(OCc3ccc([N+](=O)[O-])s3)c2OC(C)C)cc(OC)c1OC | 1.1 |  | 1900 | 12000 | 300 | 1.59 | 6.3 |  |
| O=[N+]([O-])c1nccn1CC(O)CNCCBr (centres undefined) |  |  | > 89000 |  | 24000 |  |  |  |
| COc1ccc(/C=C\c2cc(OC)c(OC)c(OC)c2)c(OC(C)(C)c2ccc([N+](=O)[O-])s2)c1O | 100 | 43 | 6000 | 1300 | 480 |  | 12.5 | Stability [17]: Stable; Stability [18]: Unstable |
| COc1ccc(/C=C\c2cc(OC)c(OC)c(OC)c2)c(O)c1O [COMBRETASTATIN A-1] |  | 99.6 | 1200 |  | 820 |  |  |  |
| COc1cc(/C=C\c2ccc(OC)c(OC(C)c3ccc([N+](=O)[O-])s3)c2O)cc(OC)c1OC (centres undefined) | 25.5 | 72 | 310 | 6200 | 51 | 0 | 6.1 |  |
| COc1ccc(/C=C\c2cc(OC)c(OC)c(OC)c2)c(OC(C)c2ccc([N+](=O)[O-])s2)c1O (centres undefined) | 5.6 | 90 | 180 | 840 | 260 | 0.5 | 0.69 | inhibition (Tubulin (Homo sapiens) [13]): 34% |
